Screens as filed in PubChem.
STEP block: STEP phosphatase inhibitors, primary screen, biochemical, fluorescence intensity, uHTS. recombinant STEP, OMFP fluorogenic substrate. inhibition, % at 20 µM. 360,000 tested, 0.25% active. Tyrosine-protein phosphatase non-receptor type 5 (Homo sapiens), P54829;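 active means inhibition at 20 µM, scaled per plate between control wells, above about 37%, limit read from the data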;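 further: 0% = DMSO with enzyme and substrate and 100% = substrate only without enzyme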
Target sequence (P54829 whole entry, looked up): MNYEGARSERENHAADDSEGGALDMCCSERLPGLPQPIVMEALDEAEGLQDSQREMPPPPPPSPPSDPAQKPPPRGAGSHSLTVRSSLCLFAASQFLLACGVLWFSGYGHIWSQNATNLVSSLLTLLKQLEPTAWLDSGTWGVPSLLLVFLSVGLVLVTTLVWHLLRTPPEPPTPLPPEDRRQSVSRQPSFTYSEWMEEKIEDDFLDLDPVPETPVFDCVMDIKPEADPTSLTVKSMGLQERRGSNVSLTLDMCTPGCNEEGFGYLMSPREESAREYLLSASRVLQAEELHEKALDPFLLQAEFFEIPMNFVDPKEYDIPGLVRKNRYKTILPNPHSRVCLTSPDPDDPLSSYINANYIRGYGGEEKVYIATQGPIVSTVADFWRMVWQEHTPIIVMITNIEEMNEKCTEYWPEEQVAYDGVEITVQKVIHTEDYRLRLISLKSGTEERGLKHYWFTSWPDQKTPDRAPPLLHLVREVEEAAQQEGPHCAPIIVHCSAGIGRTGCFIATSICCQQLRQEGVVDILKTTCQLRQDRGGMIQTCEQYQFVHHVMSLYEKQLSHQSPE
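Assay system: isolated STEP enzyme. Buffer or medium: pH 6.0 Bis-Tris with DTT and Tween 20. Also added: fluorogenic phosphatase substrate OMFP at 25 µM final. Dosing: 20 µM, 1% DMSO. Timing: 20 min reaction, room temperature, in the dark. Measured by: fluorescence intensity, excitation 480 nm, emission 540 nm. Evaluation: normalized % inhibition.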
LMPTP inh: LMPTP phosphatase inhibitors, primary screen, biochemical, fluorescence intensity, uHTS; 360,000 tested, 0.22% active; inhibition, % at 20 µM; recombinant LMPTP-A, OMFP fluorogenic substrate; Low molecular weight phosphotyrosine protein phosphatase (Homo sapiens), P24666;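 active means compounds that cut the enzyme signal by at least half of the control window in the single-dose screen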;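 further: plate controls were DMSO wells with enzyme plus substrate for no effect and substrate without enzyme for full effect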
Target sequence (P24666 whole entry, looked up): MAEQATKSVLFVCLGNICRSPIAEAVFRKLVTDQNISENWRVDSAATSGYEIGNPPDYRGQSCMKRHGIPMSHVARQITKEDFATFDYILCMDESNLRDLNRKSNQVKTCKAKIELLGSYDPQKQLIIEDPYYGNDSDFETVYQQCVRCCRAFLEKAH
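Assay system: LMPTP-A enzyme. Input: 0.625 nM LMPTP-A final. Probe or stimulus: 400 µM OMFP. Compound dosing: single 20 µM dose. Schedule: 50 min dark incubation at room temperature. Detection: fluorescence intensity of OMFP turnover product. Read-out: percent inhibition versus substrate-only and uninhibited controls. Benchmarks: no-enzyme low control, uninhibited high control.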
Scp1 inh: Scp-1 phosphatase inhibitors, primary screen, biochemical, colorimetric, uHTS; AID 493091, 2011; Recombinant Scp1, phosphopeptide, malachite green phosphate absorbance; 340,000 tested, 0.88% active; inhibition, % at 20 µM;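 active means inhibition above about 50% at 20 µM, limit read from the data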;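 further: plate controls were DMSO wells with enzyme for no effect and wells lacking enzyme for full effect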
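System: SCP-1 catalytic domain; Reagent: Phospho 17-mer peptide substrate; Doses: one concentration, 20 µM, with 1.0% DMSO; Incubation: 45 min room-temperature reaction, 5 min colour, 30 min stabiliser; Signal: Phosphate-binding colour reagent, absorbance read at 630 nm.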
SUMO1-SIM PPI: modulators of SUMO1 protein-protein interactions, primary screen, biochemical, uHTS; Small ubiquitin-related modifier 1 (Homo sapiens), P63165; SUMO1 binding to a labelled peptide, TR-FRET, 1 h; inhibition, % at 20 µM; 360,000 tested, 0.33% active; AID 602429, 2012; in the data active means inhibition above about 37%
Rpn11 block: Rpn11 (PSMD14) deubiquitinase inhibitors, primary screen, biochemical, fluorescence polarization, uHTS. 26S proteasome non-ATPase regulatory subunit 14 (Homo sapiens), O00487. human 26S proteasome, Ub4-pepOG fluorescence polarization; 20S core pre-blocked with epoxomicin. inhibition, % at 20 µM. 360,000 tested, 0.59% active;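 active means inhibition at 20 µM, scaled to each plate's controls, above about 33%, limit read from the data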
DNMT1 block: human DNMT1 methyltransferase inhibitors, primary screen, biochemical, molecular beacon, fluorescence, HinP1I cleavage, uHTS. 360,000 tested, 0.83% active. DNA (cytosine-5)-methyltransferase 1 (Homo sapiens), P26358. inhibition (reported as % activation of signal), % at 10 µM; in the data active means inhibition above about 50%
Scp-1 conf: Scp-1 phosphatase inhibitors, retest, confirmation, biochemical, colorimetric, single concentration; shares compounds with Scp1 inh; recombinant SCP-1 catalytic domain, phosphate release, malachite green absorbance; inhibition, % at 20 µM; 2,500 tested, 61% active;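 further: plate controls were DMSO with enzyme for no effect and buffer wells lacking enzyme for full effect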
Scp-1 MG ctr: colorimetric readout interference by compounds, confirmation, artefact control for Scp-1 inhibitor project, biochemical, single concentration; apparent inhibition (interference), % at 20 µM; AID 540313, 2011; Colorimetric interference counterscreen, malachite green absorbance 630 nm; shares compounds with Scp1 inh; 2,500 tested, under 10 active;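 further: compounds added after enzyme reaction finished so only phosphate colour detection is probed; plate controls were DMSO wells with completed Scp-1 reaction for no effect and substrate wells lacking enzyme for full effect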
Scp1 DSF: Scp-1 binding by thermal shift, confirmation, orthogonal assay for Scp-1 inhibitor project, biophysical, differential scanning fluorimetry; AID 540329, 2011; thermal shift relative to vanadate control, % at 40 µM; 1,500 tested, 25% active; shares compounds with Scp1 inh; Recombinant SCP1, Sypro Orange thermal shift Tm;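 active means substances whose mean melting-temperature shift, as a percentage of the reference inhibitor's shift, reaches about 5.3%, limit read from the data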;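 further: 0% = Tm of DMSO wells and 100% = Tm with sodium orthovanadate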
DNMT1 inh conf: DNMT1 methyltransferase inhibitor retest, confirmation, biochemical, molecular beacon, fluorescence, single concentration. shares compounds with DNMT1 block. DNMT1 molecular beacon HinP1I cleavage. inhibition, % at 10 µM. 2,300 tested, 8% active;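 active means average inhibition of at least 30% in the single-concentration confirmation test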
DNMT1 interf: beacon fluorescence artifact counter-screen; shares compounds with DNMT1 block; DNMT1 molecular beacon spectral interference counterscreen, fluorescence 485/520; activation (fluorescence interference), % at 10 µM; 2,300 tested, 1% active; AID 602387;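 active means activation of at least 30% at 10 µM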;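 further: DNMT1 catalytic domain with a HinP1I cleavage step and a FAM/dabcyl DNA beacon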
Rpn11 confirm: Rpn11 (PSMD14) deubiquitinase inhibitors, confirmation, biochemical, fluorescence polarization, single concentration; shares compounds with Rpn11 block; purified human 26S proteasome, Ub4-pepOG fluorescence polarization; proteasome pretreated with epoxomicin; inhibition, % at 20 µM; 1,900 tested, 29% active; in the data active means inhibition above about 40%
MMP-2 counter: MMP-2 enzyme inhibition, confirmation, counter-screen for RPN11 inhibitor project, biochemical, fluorescence, single concentration. shares compounds with Rpn11 block. recombinant MMP-2, FRET peptide cleavage fluorescence. inhibition, % at 20 µM. 1,900 tested, 4% active. AID 602330, 2012; in the data active means inhibition above about 40%;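 further: human MMP-2 activated beforehand with APMA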
Thrombin FP: bovine thrombin protease inhibition, confirmation, counter-screen for Rpn11 inhibitor project, biochemical, fluorescence polarization, single concentration; 1,900 tested, 13% active; AID 602333, 2012; inhibition, % at 20 µM; shares compounds with Rpn11 block; bovine thrombin cleavage of Ub4-pepOG;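 active means mean inhibition at least 40% at 20 µM, or signal 3 deviations below plate average, so some actives read negative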;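 further: plate controls were thrombin with DMSO for no effect and buffer wells lacking thrombin for full effect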
STEP inh conf: STEP phosphatase inhibitor hit confirmation, biochemical, fluorescence intensity, single concentration. shares compounds with STEP block. recombinant STEP, OMFP fluorogenic substrate. inhibition, % at 20 µM. 520 tested, 32% active. AID 623866, 2012; call rule not given here;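 further: 0% = enzyme with substrate plus DMSO and 100% = substrate without enzyme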
* = called active by the depositor; x = not tested or not shown. The list is not random: actives were taken first. Their share in the collection is about 2.3%.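 How the source made its calls, unless noted: active means inhibition of at least 30% at 20 µM; inactive means the rest.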

SMILES	STEP block	LMPTP inh	Scp1 inh	SUMO1-SIM PPI	Rpn11 block	DNMT1 block	Scp-1 conf	Scp-1 MG ctr	Scp1 DSF	STEP inh conf	others
O=C(NNc1ncnc2ccccc12)c1cccc(Cl)c1	38*	6	100*	1	74*	2	91*	-7	-11	1	Rpn11 confirm=77*;MMP-2 counter=-26;Thrombin FP=-4
CCCCCCCC(=O)OCC(O)CO (stereo unspecified)	-4	0	-9	-1	25	3	x	x	x	x
O=S(=O)(Nc1ccccc1)c1cccc2nsnc12	84*	58*	78*	-14	-13	44	59*	-11	-16	40*
Cc1ccnc2nc(C(=O)OC(C)C(=O)NCc3ccccc3)nn12 (stereo unspecified)	2	-1	-12	0	3	2	x	x	x	x
CCOc1ccc(N=C2NC(=O)S/C2=C\c2ccc(Cl)cc2)cc1	51*	47	112*	-4	5	84*	41*	-10	-2	33	DNMT1 inh conf=0;DNMT1 interf=-6
Cc1cc(C(=O)N/N=C/c2ccc(-c3cccc(Cl)c3Cl)o2)n[nH]1	61*	49	61*	0	59*	52*	88*	-5	2	0	DNMT1 inh conf=17;DNMT1 interf=3;Rpn11 confirm=22;MMP-2 counter=-34;Thrombin FP=-13
COc1ccccc1NC(=O)c1cccc2c(Br)cccc12	-1	1	-6	-6	1	-3	x	x	x	x
CCOc1ccc(CN(C)c2ccc(S(=O)(=O)N3CCN(C)CC3)cc2[N+](=O)[O-])cc1OC	-2	0	-6	-28	-1	-4	x	x	x	x
O=C(N/N=C/c1ccc(Br)cc1)c1ccc(Br)o1	47*	12	100*	-5	11	6	82*	-17	-9	71*
CCOc1ccc(/C=N/NC(=O)c2cc3c(OC)cccc3[nH]2)cc1	89*	25	79*	15	1	83*	58*	-13	6.4*	41*	DNMT1 inh conf=4;DNMT1 interf=-3
Cc1nc2cc(-c3ccc(Br)cc3)[nH]n2c(=O)c1Cl	97*	38	96*	12	2	7	20	-7	x	1
CCC(Oc1ccccc1)C(=O)Nc1nc2c(s1)C(=O)CC(C)(C)C2 (stereo unspecified)	1	0	-8	-5	6	1	-9	-10	x	x
Nc1ncnc2c1cnn2C1CCCCC1	0	-2	-2	0	10	6	x	x	x	x
CC1(C)CC(N2CCCC2)=CC(=[N+]2CCCCC2)C1	-2	-1	1	2	-4	0	x	x	x	x
N#C/C(=C\c1ccc(OC(=O)c2ccc(Br)s2)cc1)c1nc2ccccc2[nH]1	57*	2	101*	3	58*	82*	52*	0	5.5*	26	DNMT1 inh conf=5;DNMT1 interf=-6;Rpn11 confirm=-8;MMP-2 counter=-13;Thrombin FP=-22
Cc1ccc(-n2nc3c(=O)n(CCCC(=O)N4CCC(C(N)=O)CC4)nc(C)c3c2C)cc1	-2	-1	-5	6	-5	3	x	x	x	x
O=C(Cn1cnc2c(nnn2-c2ccccc2)c1=O)NCc1ccc(F)cc1	77*	34	101*	17	73*	30	96*	3	-2	26	Rpn11 confirm=61*;MMP-2 counter=46*;Thrombin FP=-8
Clc1ccccc1-c1nn2c(-c3ccccn3)nnc2s1	-3	0	-2	7	-11	2	x	x	x	x
COc1cccc(CNS(=O)(=O)c2ccccc2Br)c1OC	1	-2	-8	4	-4	6	x	x	x	x
O=C(c1ccc(=O)[nH]n1)N1CCN(S(=O)(=O)c2ccc(C(F)(F)F)cc2)CC1	-1	1	-3	2	-2	1	x	x	x	x
N#C/C(=C\c1ccc(OC(=O)c2ccc(Cl)s2)cc1)c1nc2ccccc2[nH]1	71*	46	99*	4	49*	83*	74*	-10	-3	25*	DNMT1 inh conf=7;DNMT1 interf=-5;Rpn11 confirm=-12;MMP-2 counter=0;Thrombin FP=-33
COc1cc(C2CC(=O)NC3=C2C(=O)CC(C)(C)C3)ccc1O (stereo unspecified)	-3	-3	8	1	0	-1	-22	-24	x	x
Cc1cccc(Nc2nn3c(=O)c4ccccc4nc3s2)c1	96*	47	106*	7	126*	94*	69*	-22	-10	29*	DNMT1 inh conf=13;DNMT1 interf=3;Rpn11 confirm=46*;MMP-2 counter=37;Thrombin FP=-19
